Here are results for three compounds from ChEMBL document CHEMBL3259675, “Novel N-substituted sophoridinol derivatives as anticancer agents” (Eur J Med Chem, 2014).

Where only a bound is given, the exact number is not on record here.

For series [1], the system named is HepG2. Briefly: Cell cycle arrest in human HepG2 cells assessed as accumulation at G0/G1 phase at 2.5 ug/ml after 24 hrs by FACS flow cytometric analysis (reference value: 4.1 %). In kind it is functional. The note with it: HepG2, 24 h. Summed up: (§1)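 HepG2 cells exposed to 0, 2.5, 5 or 10 µg/ml for 24 h, then harvested. Fixed in 70% ethanol and held at −20 °C. Cell-cycle distribution determined by flow cytometry, with untreated cells as control.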

Series [2] can be described thus: Mean residence time in Sprague-Dawley rat at 25 mg/kg, ig administered as single dose. In kind it is ADME, organism-based. More on the design: dose 25 mg/kg, route intragastric. The note with it: in vivo, po. Put shortly:
(§2)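 Male rats, 3 per study, each given a single dose of 25 mg/kg orally (ig) or 5 mg/kg iv. PK parameters from non-compartmental analysis. Oral bioavailability calculated from the ig and iv data.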

The nature of series [3]: AUC (0 to time) in Sprague-Dawley rat at 5 mg/kg, iv administered as single dose. In kind it is ADME, organism-based. More on the design: dose 5 mg/kg, route intravenous. The note with it: plasma. Put shortly: (§3)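 Single dose given to three male rats per study, by oral gavage or intravenous injection. AUC was derived by non-compartmental analysis, n = 3.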
The nature of series [4]: Tmax in Sprague-Dawley rat at 25 mg/kg, ig administered as single dose. In kind it is ADME, organism-based. The arrangement: dose 25 mg/kg, route intragastric. The note with it: in vivo, po. Put shortly:
as §2

Series [5] can be described thus: Cmax in Sprague-Dawley rat at 25 mg/kg, ig administered as single dose. More on the design: dose 25 mg/kg, route intragastric. The note with it: in vivo, po. In kind it is ADME, organism-based. Summed up:
as §2

Series [6] can be described thus: Antiproliferative activity against human U87 cells assessed as growth inhibition after 48 hrs by MTT assay. In kind it is functional, cell-based, U-87MG ATCC. The note with it: U-87 MG. Summed up: (§4)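 Cell lines from ATCC, grown in MEM-EBSS with 10% FBS and 1% penicillin-streptomycin at 37 °C, 5% CO2. Seeded at 4000 cells/well, left 24 h, then exposed to a concentration series for 48 h. Growth read by MTT. Percent inhibition was computed at each concentration and IC50 derived from it. Triplicate determinations, reported as mean SD.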

The subject of series [7] is HepG2. Briefly: Antiproliferative activity against human HepG2 cells assessed as growth inhibition at 10 ug/ml after 48 hrs by MTT assay. The note with it: HepG2, 48 h. In kind it is functional. Put shortly: as §4
A short description of series [8]: Mean residence time in Sprague-Dawley rat at 5 mg/kg, iv administered as single dose. In kind it is ADME, organism-based. More on the design: dose 5 mg/kg, route intravenous. The note with it: in vivo. Summed up:
as §2

Series [9] in a line: Half life in Sprague-Dawley rat at 5 mg/kg, iv administered as single dose. In kind it is ADME, organism-based. More on the design: dose 5 mg/kg, route intravenous. The note with it: in vivo. Put shortly: as §2
Series [10] can be described thus: Oral bioavailability in Sprague-Dawley rat at 25 mg/kg administered as single dose. In kind it is ADME, organism-based. The note with it: in vivo. Put shortly:
as §2

Series [11] deals with HepG2. Briefly: Cell cycle arrest in human HepG2 cells assessed as accumulation at G0/G1 phase at 10 ug/ml after 24 hrs by FACS flow cytometric analysis (reference value: 4.1 %). In kind it is functional. The note with it: HepG2, 24 h. Put shortly: as §1
The next series deals with HCT-116. Briefly: Antiproliferative activity against human HCT116 cells assessed as growth inhibition after 48 hrs by MTT assay. In kind it is functional, cell-based. The note with it: HCT-116, 48 h. Summed up:
as §4

Series [12] deals with HepG2. Put plainly: Cell cycle arrest in human HepG2 cells assessed as accumulation at G0/G1 phase at 5 ug/ml after 24 hrs by FACS flow cytometric analysis (reference value: 4.1 %). In kind it is functional. The note with it: HepG2, 24 h. Put shortly: as §1
In series [13] the test system is HepG2. Briefly: Antiproliferative activity against human HepG2 cells assessed as growth inhibition after 48 hrs by MTT assay. In kind it is functional, cell-based. The note with it: HepG2, 48 h. Put shortly: as §4
A short description of series [14]: Half life in Sprague-Dawley rat at 25 mg/kg, ig administered as single dose. In kind it is ADME, organism-based. The arrangement: dose 25 mg/kg, route intragastric. The note with it: in vivo, po. Put shortly:
as §2

The nature of series [15]: Tmax in Sprague-Dawley rat at 5 mg/kg, iv administered as single dose. In kind it is ADME, organism-based. More on the design: dose 5 mg/kg, route intravenous. The note with it: in vivo. Summed up: as §2
Series [16] concerns Mus musculus. Briefly: Toxicity in mouse assessed as body weight at 250 to 1000 mg/kg, ig. In kind it is organism-based. More on the design: dose 250-1000 mg/kg, route intragastric. The note with it: in vivo, po.
The test system of a further series is KB. Briefly: Antiproliferative activity against human KB cells assessed as growth inhibition after 48 hrs by MTT assay. In kind it is functional, cell-based. Summed up: as §4
A further series relates to NCI-H1299. Put plainly: Antiproliferative activity against human NCI-H1299 cells assessed as growth inhibition after 48 hrs by MTT assay. In kind it is functional, cell-based. The note with it: NCI-H1299, 48 h. Summed up: as §4
A short description of series [17]: Cmax in Sprague-Dawley rat at 5 mg/kg, iv administered as single dose. In kind it is ADME, organism-based. More on the design: dose 5 mg/kg, route intravenous. The note with it: in vivo. Put shortly:
as §2

The next series concerns MCF7. Briefly: Antiproliferative activity against human MCF7 cells assessed as growth inhibition after 48 hrs by MTT assay. In kind it is functional, cell-based. The note with it: MCF7, 48 h. Put shortly:
as §4

Series [18] in a line: AUC (0 to time) in Sprague-Dawley rat at 25 mg/kg, ig administered as single dose. In kind it is ADME, organism-based. More on the design: dose 25 mg/kg, route intragastric. The note with it: plasma, po. Summed up:
as §3

Series [19] concerns Mus musculus. Put plainly: Toxicity in mouse at 250 to 1000 mg/kg, ig. In kind it is organism-based. More on the design: dose 250-1000 mg/kg, route intragastric. The note with it: in vivo, po. Put shortly: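 Single-dose toxicity in mice: compound given intragastrically at 250, 500 or 1000 mg/kg, with deaths monitored.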
For series [20], the system named is HepG2. Put plainly: Cell cycle arrest in human HepG2 cells assessed as accumulation at G0/G1 phase at 10 ug/ml after 24 hrs by FACS flow cytometric analysis (reference value: 2 %). In kind it is functional. The note with it: HepG2, 24 h. Summed up: as §1
The test system of series [21] is HepG2. Put plainly: Cell cycle arrest in human HepG2 cells assessed as accumulation at G0/G1 phase at 5 ug/ml after 24 hrs by FACS flow cytometric analysis (reference value: 2 %). The note with it: HepG2, 24 h. In kind it is functional. Put shortly:
as §1

The test system of series [22] is HepG2. Briefly: Cell cycle arrest in human HepG2 cells assessed as accumulation at G0/G1 phase at 2.5 ug/ml after 24 hrs by FACS flow cytometric analysis (reference value: 2 %). In kind it is functional. The note with it: HepG2, 24 h. Put shortly: as §1

For `OCCCC[C@@H]1[C@H]2CCCN3CCC[C@H](CN1Cc1ccc(Cl)cc1)[C@@H]23`, in the series with HepG2 [1], the inhibition at 2.5 µg/mL was determined as 4.1%. Besides, the MRT in series [2] worked out at 3.28 h; in series [8], 2.39 h. Further, the AUC in series [3] is 20.5 µM·h; in series [18], 18.6 µM·h. The values for the Tmax in series [4] and in series [15] were 0.66 h and 0.25 h, respectively. Further, the highest concentration (Cmax) turned out to be 5.25 µM in series [5] and 3.43 µM in series [17]. Further, the IC50 in series [6] is 4.52 µM; in the series on HCT-116, 10.6 µM; with HepG2 [13], 9.37 µM; with KB, 19.7 µM; in the series with NCI-H1299 it was 5.55 µM; in the series with MCF7, 5.73 µM. The inhibition at 10 µg/mL was found to be 87.7% with HepG2 [7] and 3.3% in the series with HepG2 [11]. Further, the half-life in [9] is 4.46 h; in [14], 3.87 h. The bioavailability in series [10] is 18%. Also, in the series with HepG2 [12], the inhibition at 5 µg/mL is 3.3%. For the same compound, the Activity result in the series with Mus musculus [16] and with Mus musculus [19] was “Non-toxic” throughout.

As to `CC[C@@]1(O)C(=O)OCc2c1cc1n(c2=O)Cc2cc3c(CN(C)C)c(O)ccc3nc2-1` [TOPOTECAN], the IC50 is 0.16 µM in series [6]; 4.32 µM in the series with HCT-116; 1.66 µM in the series with HepG2 [13]; over 200 µM with KB; 11 µM with NCI-H1299; 14.3 µM with MCF7. Besides, in the series on HepG2 [7], the inhibition at 10 µg/mL is 72.6%.

Take `COC(=O)CCC[C@@H]1[C@H]2CCCN3CCC[C@H](CN1Cc1ccc(Cl)cc1)[C@@H]23`: the IC50 in [6] was determined as 12.6 µM; in the series on HCT-116, 4.59 µM; in the series on HepG2 [13], 4.05 µM; in the series with KB, 6.11 µM; in the series with NCI-H1299, 4.06 µM; in the series with MCF7 it was 20 µM. The inhibition at 10 µg/mL was determined as 97.6% with HepG2 [7] and 8.5% in the series on HepG2 [20]. Further, the inhibition at 5 µg/mL in the series on HepG2 [21] was 11.8%. Moreover, the Activity result in the series with Mus musculus [16] and in the series on Mus musculus [19] was “Non-toxic” in each case. The inhibition at 2.5 µg/mL in the series on HepG2 [22] is 6.3%.
